55 sequences from the array DNA melting data of Ke et al. (doi:10.1101/2024.01.08.574731) can be followed below.

Series [1] is described as follows: folding enthalpy; higher = less favourable; fluorescence melt of hairpins on a sequencing array, two-state fit. The settings on record: sodium 0.088 M. An outline of the steps: (§1)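 Cy3 fluorescence of library hairpins on a sequenced MiSeq flow cell, with annealed Cy3 and quencher oligos, was imaged in 50 mM Na-HEPES pH 8.0, 25 mM NaCl in 2.5 °C steps up to 60 °C. Signals were normalised to pre-quench Cy3 and to control variants. Melting temperature and folding enthalpy came from bootstrapped two-state fits, inverse-variance combined over four replicates. Fitted temperatures were raised by 9.35 °C to match UV melts.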

Series [2] can be described thus: melting temperature; fluorescence melt of hairpins on a sequencing array, two-state fit, raised by 9.35 °C to match UV melts. Particulars: sodium 0.088 M. Put shortly: as §1

GCACGACGAAAGTCTGC (((.(((....)))))): the folding enthalpy in series [1] is -20.8 kcal/mol. The Tm in series [2] was 52.4 °C.

For the sequence GCACGAGAAATCGTGC ((((((....)))))), in series [1], the folding enthalpy was -32 kcal/mol. Also, the Tm in series [2] was found to be 68.6 °C.

Consider GCACGCCGAAAGGCTGC (((.(((....)))))), for which, in series [1], the folding enthalpy was -21.8 kcal/mol. Moreover, the Tm in series [2] stood at 64.6 °C.

For the sequence GCACGCCGAAAGGCTTGC (((.(((....))).))), the folding enthalpy in series [1] was -28.7 kcal/mol. The Tm in series [2] amounted to 58.3 °C.

For GCACGCGAAAGCGAATGC ((((((....)))..))), in series [1], the folding enthalpy was -18.6 kcal/mol. Besides, the Tm in series [2] worked out at 49.2 °C.

GCACGCGAAAGCGCTTGC ((((((....)))..))): the folding enthalpy in series [1] was -13.3 kcal/mol. In series [2], the Tm was 42.8 °C.

Consider GCACGCGAAAGCGGTTGC ((((((....)))..))), for which the folding enthalpy in series [1] is -13.3 kcal/mol. In addition, the Tm in series [2] is 49.5 °C.

GCACGCGAAAGCGTTGC ((((((....))).))): in series [1], the folding enthalpy was -17.8 kcal/mol. In series [2], the Tm worked out at 64.7 °C.

With GCACGCGGAAACGCGTAC (.(((((....))))).), the folding enthalpy in series [1] was -10.1 kcal/mol. For the same sequence, the Tm in series [2] was found to be 48.1 °C.

As to GCACGGCGAAAGCACTGC (((..((....))..))), in series [1], the folding enthalpy is -20.1 kcal/mol. The Tm in series [2] is 40.5 °C.

On to GCACGGCGAAAGCCAAGC ((..(((....)))..)), for which the folding enthalpy in series [1] was -15.4 kcal/mol. In series [2], the Tm worked out at 46.6 °C.

Take GCACGGCGAAAGCCATGC (((.(((....))).))): in series [1], the folding enthalpy is -36 kcal/mol. Further, the Tm in series [2] is 55.1 °C.

Consider GCACGGCGAAAGCTATGC (((..((....))..))), for which, in series [1], the folding enthalpy was -19.9 kcal/mol. Also, in series [2], the Tm was determined as 42.1 °C.

With GCACGTCGAAAGACTTGC (((.(((....))).))), the folding enthalpy in series [1] is -40.6 kcal/mol. Further, the Tm in series [2] stood at 51.1 °C.

As for GCACGTGCGAAAGCATGC (((..(((....)))))), the folding enthalpy in series [1] is -8.57 kcal/mol. Further, in series [2], the Tm is 40.4 °C.

On to GCACGTGGAAACACGCGC ((.((((....)))).)), for which, in series [1], the folding enthalpy is -38.4 kcal/mol. The Tm in series [2] amounted to 57.5 °C.

Consider GCACGTGGAAACATGTGC ((((.((....)).)))), for which, in series [1], the folding enthalpy is -36.8 kcal/mol. For the same sequence, the Tm in series [2] was determined as 56.9 °C.

On to GCACTAACGAAAGTTTGC (((..(((....)))))), for which, in series [1], the folding enthalpy was -15 kcal/mol. Besides, in series [2], the Tm worked out at 32.7 °C.

With GCACTACGAAAGTATGC (((.(((....)))))), the folding enthalpy in series [1] was -25.5 kcal/mol. Besides, the Tm in series [2] worked out at 43 °C.

As to GCACTAGGAAACTAGTAC (.(((((....))))).), the folding enthalpy in series [1] is -20.8 kcal/mol. Moreover, in series [2], the Tm turned out to be 31 °C.

With GCACTATCGAAAGATTGC (((..(((....)))))), the folding enthalpy in series [1] is -17.7 kcal/mol. In series [2], the Tm was determined as 30.6 °C.

For the sequence GCACTCGAAAGAGATTGC ((((((....)))..))), the folding enthalpy in series [1] was -15.2 kcal/mol. Moreover, the Tm in series [2] came out at 34.2 °C.

With GCACTCGAAAGAGGATGC ((((((....)))..))), the folding enthalpy in series [1] is -22.4 kcal/mol. Moreover, the Tm in series [2] was 40.1 °C.

Turning to GCACTCGCGAAAGCGTGC (((..(((....)))))), the folding enthalpy in series [1] was -14.7 kcal/mol. For the same sequence, in series [2], the Tm was found to be 50.5 °C.

As for GCACTGCGAAAGCACAGC ((..(((....)))..)), the folding enthalpy in series [1] was -11.6 kcal/mol. The Tm in series [2] came out at 29.2 °C.

For GCACTGCGAAAGCACTGC (((.(((....))).))), the folding enthalpy in series [1] is -28.1 kcal/mol. The Tm in series [2] came out at 44.4 °C.

For GCACTGCGAAAGCATGC (((.(((....)))))), the folding enthalpy in series [1] was -20.7 kcal/mol. Also, the Tm in series [2] came to 53.1 °C.

Take GCACTGCGAAAGCCGTGC ((((.((....)).)))): in series [1], the folding enthalpy was -37.2 kcal/mol. The Tm in series [2] is 63.3 °C.

Turning to GCACTGCGAAAGCGATGC (((..((....))..))), the folding enthalpy in series [1] is -19.7 kcal/mol. Besides, in series [2], the Tm came to 45 °C.

Consider GCACTGCGAAAGCGTTGC (((..((....))..))), for which, in series [1], the folding enthalpy was -23.6 kcal/mol. In addition, the Tm in series [2] was found to be 45.3 °C.

Consider GCACTTGGAAACAAATGC (((.(((....))).))), for which the folding enthalpy in series [1] was -24.8 kcal/mol. For the same sequence, the Tm in series [2] worked out at 35.4 °C.

For the sequence GCACTTGGAAACAGGTGC ((((.((....)).)))), the folding enthalpy in series [1] was -48.4 kcal/mol. The Tm in series [2] came to 51.7 °C.

Take GCAGAACGAAAGTTATGC (((.(((....))).))): in series [1], the folding enthalpy is -39.3 kcal/mol. Also, in series [2], the Tm is 55.4 °C.

Consider GCAGAACGAAAGTTTGC (((.(((....)))))), for which the folding enthalpy in series [1] was -25.9 kcal/mol. The Tm in series [2] was 44.7 °C.

As to GCAGAAGAAATTCTGC ((((((....)))))), in series [1], the folding enthalpy was -32.6 kcal/mol. In addition, in series [2], the Tm is 52.9 °C.

Turning to GCAGAAGGAAACTTCCGC ((.((((....)))).)), the folding enthalpy in series [1] is -20.6 kcal/mol. Moreover, in series [2], the Tm turned out to be 37.5 °C.

Turning to GCAGACCCGAAAGGGTGC (((..(((....)))))), in series [1], the folding enthalpy was -14.2 kcal/mol. Besides, the Tm in series [2] was 50.3 °C.

On to GCAGACCGAAAGGTGTGC (((.(((....))).))), for which the folding enthalpy in series [1] is -35.8 kcal/mol. For the same sequence, in series [2], the Tm was found to be 63 °C.

GCAGACCGAAAGGTTTGC (((.(((....))).))): the folding enthalpy in series [1] was -41.6 kcal/mol. Further, the Tm in series [2] was found to be 63.4 °C.

As for GCAGACGAAAGTCTTGC ((((((....))).))), the folding enthalpy in series [1] was -27 kcal/mol. Further, the Tm in series [2] is 51.3 °C.

As for GCAGACGGAAACATCTGC (((((.(....).))))), the folding enthalpy in series [1] was -29.9 kcal/mol. For the same sequence, in series [2], the Tm is 44.5 °C.

For GCAGACGGAAACGTCCGC ((.((((....)))).)), the folding enthalpy in series [1] is -24 kcal/mol. In addition, the Tm in series [2] came out at 52.6 °C.

Regarding GCAGAGCGAAAGCACTGC ((((.((....)).)))), in series [1], the folding enthalpy is -34 kcal/mol. Further, the Tm in series [2] stood at 67.4 °C.

Take GCAGAGCGAAAGCCATGC (((..((....))..))): the folding enthalpy in series [1] is -18.9 kcal/mol. Moreover, the Tm in series [2] came out at 45.7 °C.

GCAGAGCGAAAGCTATGC (((.(((....))).))): the folding enthalpy in series [1] is -44.8 kcal/mol. For the same sequence, the Tm in series [2] was determined as 59.7 °C.

Take GCAGAGCGAAAGCTTGC (((.(((....)))))): in series [1], the folding enthalpy is -20.6 kcal/mol. Moreover, the Tm in series [2] amounted to 53.7 °C.

As for GCAGAGCGAAAGCTTGGC ((..(((....)))..)), in series [1], the folding enthalpy is -18.8 kcal/mol. Moreover, in series [2], the Tm was 49.5 °C.

On to GCAGAGGGAAACCTCCGC ((.((((....)))).)), for which, in series [1], the folding enthalpy is -26 kcal/mol. Besides, the Tm in series [2] was found to be 44.7 °C.

Take GCAGAGGGAAACCTCTAC (.(((((....))))).): the folding enthalpy in series [1] is -14.7 kcal/mol. Also, the Tm in series [2] is 35.2 °C.

On to GCAGATGGAAACATTTGC (((.(((....))).))), for which the folding enthalpy in series [1] was -33.7 kcal/mol. In addition, in series [2], the Tm was determined as 44.5 °C.

As to GCAGCACGAAAGTGTGC (((.(((....)))))), the folding enthalpy in series [1] was -18.6 kcal/mol. In series [2], the Tm amounted to 55.7 °C.

Consider GCAGCAGGAAACCGCTAC (.(((.(....).))).), for which, in series [1], the folding enthalpy is -14.6 kcal/mol. Besides, the Tm in series [2] was determined as 28.1 °C.

Consider GCAGCCGAAAGGCATTGC ((((((....)))..))), for which, in series [1], the folding enthalpy was -15.6 kcal/mol. In series [2], the Tm is 41.5 °C.

In the case of GCAGCCGAAAGGCTATGC ((((((....)))..))), the folding enthalpy in series [1] is -14 kcal/mol. Besides, in series [2], the Tm was determined as 47.4 °C.

Consider GCAGCGCGAAAGCCCGGC ((.(.((....)).).)), for which the folding enthalpy in series [1] was -17.6 kcal/mol. In addition, the Tm in series [2] is 39.3 °C.
